MDM2 E3 inh: inhibitors of human Mdm2 E3 ubiquitin ligase. cell-based MDM2 ubiquitination luciferase reporter, 2 h; 0 = plate control, 100 = twice control, blank-subtracted. signal enhancement, % at 5 µM. 210,000 compounds, 0.11% hits. AID 1230;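 active = signal enhancement of 30% or more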;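 also: luminescence tracks abundance of the self-degrading MDM2-luciferase fusion protein; higher signal means inhibition of MDM2 E3 ligase activity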
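Material: Stable MDM2–luciferase fusion reporter cells | Amount: 2000 cells seeded into each well | Dosing: One concentration, 5 µM, with 0.2% DMSO | Incubation: 4 h cell settling then 2 h compound exposure, 37 °C | Measured by: Luciferase luminescence | Read-out basis: % enhancement relative to plate controls after blank subtraction | Benchmarks: Control and blank well means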
S1P3 antagonist: S1P3 (human) receptor antagonism | Q99500 | CHO S1P3 NFAT-BLA reporter, FRET fluorescence, antagonist mode | inhibition, % at 4.98 µM | 170,000 compounds, 0.27% hits;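 active = inhibition above the plate cutoff, the mean inhibition of test wells on that plate plus 3 SD, cut at about 28% in these data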;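 also: cells challenged with S1P at its EC80 of 0.8 µM; blue over green emission ratio from cleaved BLA substrate after 4 h stimulation; 0% = S1P-stimulated wells and 100% = unstimulated DMSO-only wells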
S1P4 agonist: human S1P4 receptor agonism. O95977. S1P4-expressing cell line, agonist reporter assay. activation, % at 4.98 µM. 220,000 compounds, 0.35% hits; in the data active = activation above about 11%;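 also: 0% = DMSO vehicle and 100% = reference agonist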
Target sequence (O95977 whole entry, looked up): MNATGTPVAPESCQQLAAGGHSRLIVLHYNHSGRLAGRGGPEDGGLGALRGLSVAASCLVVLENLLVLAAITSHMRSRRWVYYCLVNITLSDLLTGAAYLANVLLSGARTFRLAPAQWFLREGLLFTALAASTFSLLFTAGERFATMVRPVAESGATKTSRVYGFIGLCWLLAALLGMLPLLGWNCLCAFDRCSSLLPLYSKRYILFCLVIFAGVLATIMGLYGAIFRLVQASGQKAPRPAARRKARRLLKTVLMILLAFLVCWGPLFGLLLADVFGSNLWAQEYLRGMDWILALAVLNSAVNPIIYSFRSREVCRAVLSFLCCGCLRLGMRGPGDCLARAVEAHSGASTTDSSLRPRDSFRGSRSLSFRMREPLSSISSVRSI
Lmaj promast: reduces viability of Leishmania major promastigotes; resazurin fluorescence viability; inhibition, % at 10 µM; 200,000 compounds, 9% hits; AID 1063; in the data active = inhibition above about 50%;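 also: promastigotes grown with compound for 44 hours at 28 °C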
S1P4 antagonist: antagonists of human S1P4 receptor; O95977; S1P4-expressing cells, antagonist mode, reporter read-out; inhibition, % at 4.98 µM; 220,000 compounds, 0.26% hits; AID 1510; in the data active = inhibition above about 29%;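 also: 0% = wells stimulated with agonist and 100% = vehicle wells without agonist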
* marks the source's active call; other numbers are inactive results. This is one part of a sample in which hits are shown more often than they occur.

`Cc1nc2ccc(P(=O)(O)O)cc2s1` gave MDM2 E3 inh 0, S1P3 antagonist 20, S1P4 agonist 0, Lmaj promast -5 and S1P4 antagonist 1.
CN1CCC(O)(c2ccc(Cl)cc2)C(C(=O)c2ccc(Cl)cc2)C1 (stereo not drawn) was read as MDM2 E3 inh 9, S1P3 antagonist -13, S1P4 agonist 0, Lmaj promast 86* and S1P4 antagonist -11.
`COc1ccc(N2CCN(C(CNC(=O)Oc3ccccc3)c3cccnc3)CC2)cc1` (stereo not drawn) gave MDM2 E3 inh 1, S1P3 antagonist -25, S1P4 agonist -3, Lmaj promast 92* and S1P4 antagonist 0.
For C=CCn1c(O)c(C=NC2CCN(Cc3ccccc3)CC2)c(=O)[nH]c1=O the results were MDM2 E3 inh -4, S1P3 antagonist -4, S1P4 agonist -1 and S1P4 antagonist -6.
Screening O=C(CN1C(=O)CN=C(c2ccccc2Cl)c2cc(Cl)ccc21)NCc1ccco1 returned MDM2 E3 inh -23, S1P3 antagonist 5, S1P4 agonist -3, Lmaj promast 97* and S1P4 antagonist -5.
Screening BrCC1C[n+]2c(SCc3ccccc3)nc3sc4c(c3c2O1)CCCC4 (stereo not drawn) returned MDM2 E3 inh -14, S1P3 antagonist -10, S1P4 agonist -2 and S1P4 antagonist -5.
For CCC(C)n1c(O)c(/C=N/N2CCOCC2)c(=O)[nH]c1=S (stereo not drawn) the results were MDM2 E3 inh -6, S1P3 antagonist 6, S1P4 agonist -1, Lmaj promast 55* and S1P4 antagonist -3.
CCCCn1c(NS(=O)(=O)c2ccccc2)c(C(=O)OCC)c2nc3ccccc3nc21 was read as MDM2 E3 inh -14, S1P3 antagonist -7, S1P4 agonist 0, Lmaj promast 99* and S1P4 antagonist 4.
CC(=O)Nc1ccccc1C(=O)C(=O)Nc1cccc(C(=O)N2CCC3(CC2)OCCO3)c1 was read as MDM2 E3 inh -10, S1P3 antagonist -12, S1P4 agonist -1, Lmaj promast -7 and S1P4 antagonist -11.
Screening COc1ccc(Cl)cc1C(=O)C1CCCN(CCO)C1 (stereo not drawn) returned MDM2 E3 inh -5, S1P3 antagonist -12, S1P4 agonist 2, Lmaj promast 4 and S1P4 antagonist 4.
`CCCCn1c(=O)c(C(=O)Nc2ccsc2C(=O)OC)c(O)c2ccccc21` gave MDM2 E3 inh 22, S1P3 antagonist 9, S1P4 agonist 1, Lmaj promast 53* and S1P4 antagonist -11.
O=c1[nH]c(=O)n(CCC2=CCCCC2)c(O)c1/C=N/Nc1ccccc1 was read as MDM2 E3 inh -6, S1P3 antagonist 1, S1P4 agonist 1, Lmaj promast 81* and S1P4 antagonist -1.
O=C(CN1CCCCC1)c1ccc2c(c1)OCO2 was read as MDM2 E3 inh -8, S1P3 antagonist -5, S1P4 agonist 0 and S1P4 antagonist 19.
`O=C(c1ccc2c3c(cccc13)CC2)C1CCCN(Cc2ncc[nH]2)C1` (stereo not drawn) gave MDM2 E3 inh 9, S1P3 antagonist -15, S1P4 agonist 1, Lmaj promast 48 and S1P4 antagonist -5.
`CCN(CC)C1=NC(=[N+](CC)CC)c2ccccc21` gave MDM2 E3 inh -24, S1P4 agonist -1, Lmaj promast 100* and S1P4 antagonist -4.
Screening CCC(C)n1c(O)c(/C=N/NC(=O)c2ccncc2)c(=O)[nH]c1=S (stereo not drawn) returned MDM2 E3 inh -7, S1P3 antagonist 2, S1P4 agonist -1, Lmaj promast 100* and S1P4 antagonist -14.
`CCOC(=O)C1(CCCc2ccccc2)CCN(C2CCCC2)CC1` gave MDM2 E3 inh -8, S1P3 antagonist 3, S1P4 agonist 1, Lmaj promast 71* and S1P4 antagonist -14.
For CCOc1ccc(-n2c(-c3ccoc3)nc3ccccc3c2=O)cc1 the results were MDM2 E3 inh -3, S1P4 agonist -2, Lmaj promast -5 and S1P4 antagonist 8.
`COc1ccc(C2SCC(=O)Nc3c2c(=O)[nH]n3C2CCCCC2)cc1` (stereo not drawn) gave MDM2 E3 inh -15, S1P4 agonist 1, Lmaj promast 7 and S1P4 antagonist -11.
COc1ccc(CN2CCCCC2c2cccnc2)cc1C (stereo not drawn) was read as MDM2 E3 inh -22, S1P3 antagonist -3, S1P4 agonist -2, Lmaj promast 44 and S1P4 antagonist -8.
For CC(Cc1ccccc1Sc1ccccc1O)N(C)C (stereo not drawn) the results were MDM2 E3 inh -6, S1P4 agonist -4, Lmaj promast 100* and S1P4 antagonist -1.
COc1ccc(CC2(CCc3ccncc3)C(=O)NC(=O)NC2=O)c(OC)c1 was read as MDM2 E3 inh -90, S1P3 antagonist 2, S1P4 agonist -2, Lmaj promast 1 and S1P4 antagonist 14.
Screening CCCCCOc1ccc(C)cc1CN(CCCl)CCCl returned MDM2 E3 inh -14, S1P3 antagonist -9, S1P4 agonist -3 and S1P4 antagonist 4.
`CCOC(=O)c1c(N)n(CCN2CCCCC2)c2nc3ccccc3nc12` gave MDM2 E3 inh -16, S1P3 antagonist 0, S1P4 agonist 2, Lmaj promast 55* and S1P4 antagonist -33.
For O=C1C2CCN(CC2)[C@@H]1Cc1ccc2ccccc2c1O the results were MDM2 E3 inh -3, S1P4 agonist 0, Lmaj promast 99* and S1P4 antagonist 3.
For CCOC(=O)C1CCN(/C=C2\C(=O)NC(=S)N(CC)C2=O)CC1 the results were MDM2 E3 inh -7, S1P3 antagonist -10, S1P4 agonist 1, Lmaj promast 76* and S1P4 antagonist -1.
For CCOP(=O)(Cc1cc(C(C)=O)c(C)o1)OCC the results were MDM2 E3 inh -17, S1P3 antagonist -7, S1P4 agonist 0 and S1P4 antagonist -10.
For CNC(=S)NC1CC2CCCC(C1)N2CC(C)C (stereo not drawn) the results were MDM2 E3 inh -15, S1P4 agonist 0, Lmaj promast 1 and S1P4 antagonist 1.
`Cc1cccc(CN2CCCC(C(=O)c3ccc(C(F)(F)F)cc3)C2)n1` (stereo not drawn) gave MDM2 E3 inh -6, S1P3 antagonist -17, S1P4 agonist 1, Lmaj promast 79* and S1P4 antagonist -15.
O=C(c1cc(F)ccc1F)C1CCCN(Cc2ccc3nonc3c2)C1 (stereo not drawn) was read as MDM2 E3 inh -2, S1P3 antagonist 3, S1P4 agonist 2, Lmaj promast 86* and S1P4 antagonist -9.
`O=C(c1ccc(C(F)(F)F)cc1)C1CCCN(C2CCSCC2)C1` (stereo not drawn) gave MDM2 E3 inh -5, S1P3 antagonist -10, S1P4 agonist -1, Lmaj promast 92* and S1P4 antagonist -6.
For O=C(c1cn(Cc2ccccc2)c2ccccc12)N1CCCCC1 the results were MDM2 E3 inh -4, S1P3 antagonist -10, S1P4 agonist 0, Lmaj promast 11 and S1P4 antagonist -14.

Bioassay records deposited in PubChem by several laboratories.
